Measurements taken from ChEMBL document CHEMBL4725355, “Design, Synthesis, and Preclinical Evaluation of 3-Methyl-6-(5-thiophenyl)-1,3-dihydro-imidazo[4,5-b]pyridin-2-ones as Selective GluN2B Negative Allosteric Modulators for the Treatment of Mood Disorders” (J Med Chem, 2020).

Legend:
[1] = Drug level in Sprague-Dawley rat brain hippocampus at 0.03 mg/kg, iv after 30 min by LC-MS/MS analysis; format: ADME, organism-based; settings: read-out: Drug uptake
Procedure, shortened: (§1)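 Single i.v. dose of 0.03 mg/kg in 50% (w/v) PEG/water, pH 7.4; rats n=3 per group, killed at 5, 10, 30, 60 and 120 min. Cerebellum, cortex, striatum and hippocampus dissected, weighed and homogenized; drug quantified by LC-MS/MS and normalized to tissue weight. P<0.05 taken as significant versus cerebellum.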

[2] = Half life in mouse at 0.5 mg/kg, iv by LC-MS/MS analysis; format: ADME, organism-based; settings: in vivo
Cytochrome P450 2C9 = Cytochrome P450 2C9 (Homo sapiens, UniProt P11712); assay: Inhibition of CYP2C9 in human liver microsomes using tolbutamide as substrate measured after 15 mins by LC-MS/MS analysis; format: ADME
Procedure, shortened: (§2)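 Human liver microsomes incubated with isoform-specific probe substrates and the test compound at concentrations up to 20 µM. IC50 derived from inhibition of metabolite formation; mean of two independent experiments, with known specific inhibitors as positive controls.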

[3] = Tmax in Sprague-Dawley rat at 500 mg/kg, po administered via gavage after 24 hrs using nanosuspension formulation by LC-MS/MS analysis; format: ADME, organism-based; settings: in vivo
Procedure, shortened: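 Single oral gavage of a nanosuspension (API:polymer 4:1), diluted with vehicle on the dosing day, at 100, 250 or 500 mg/kg to male Sprague Dawley rats, 3 per dose. Plasma was sampled from 0.5 to 24 h.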

Cytochrome P450 1A2 = target: T1, Cytochrome P450 1A2 (Homo sapiens, UniProt P05177); assay: Inhibition of CYP1A2 in human liver microsomes using phenacetin as substrate measured after 15 mins by LC-MS/MS analysis; format: ADME; procedure, shortened: as §2
T1 sequence (P05177 whole entry): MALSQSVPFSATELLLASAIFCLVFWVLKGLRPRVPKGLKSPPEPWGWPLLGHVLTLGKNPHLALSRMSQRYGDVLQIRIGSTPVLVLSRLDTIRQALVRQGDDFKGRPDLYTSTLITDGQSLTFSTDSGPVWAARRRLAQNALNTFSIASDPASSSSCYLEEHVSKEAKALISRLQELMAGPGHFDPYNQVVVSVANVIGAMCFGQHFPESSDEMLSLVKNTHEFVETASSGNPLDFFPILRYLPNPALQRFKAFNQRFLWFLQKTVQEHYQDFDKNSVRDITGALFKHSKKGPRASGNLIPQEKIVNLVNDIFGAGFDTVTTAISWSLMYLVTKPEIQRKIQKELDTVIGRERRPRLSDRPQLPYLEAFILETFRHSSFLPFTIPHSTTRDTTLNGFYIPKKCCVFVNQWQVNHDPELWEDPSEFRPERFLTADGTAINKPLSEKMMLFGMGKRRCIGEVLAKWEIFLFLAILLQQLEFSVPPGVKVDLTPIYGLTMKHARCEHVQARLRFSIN

[4] = Cmax in Sprague-Dawley rat at 500 mg/kg, po administered via gavage after 24 hrs using HPMC formulation by LC-MS/MS analysis; format: ADME, organism-based; parameters: route oral, time 24 hrs, dose 500 mg/kg; settings: in vivo
Procedure, shortened: (§3)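 Single oral gavage dose to male Sprague Dawley rats, 3 per dose level. Vehicles were a standard suspension in 5% HPMC (125, 250, 500 or 1000 mg/kg) or a nanosuspension (API:polymer 4:1), with stock diluted in vehicle on the day of dosing (100, 250 or 500 mg/kg). Blood was sampled at time points from 0.5 to 24 h.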

[5] = (§4) Ratio of Cmax in Sprague-Dawley rat at 500 mg/kg, po administered via gavage after 24 hrs using HPMC formulation by LC-MS/MS analysis to EC70 for ex vivo receptor occupancy at GluN2B in po dosed Sprague-Dawley rat assessed as 3-[3H] 1-(azetidin-1-yl)-2-[6-(4-fluoro-3-methyl-phenyl)pyrrolo[3,2-b]pyridin-1-yl]-ethanone labelling; format: ADME, organism-based
[6] = Drug level in Sprague-Dawley rat brain cortex at 0.03 mg/kg, iv after 5 to 120 mins by LC-MS/MS analysis; format: ADME, organism-based; settings: in vivo, time 5-120 min; procedure, shortened: as §1
[7] = AUC (0 to 24 hrs) in Sprague-Dawley rat at 250 mg/kg, po administered via gavage after 24 hrs using HPMC formulation by LC-MS/MS analysis; format: ADME, organism-based; parameters: route oral, dose 250 mg/kg, time <=24; settings: in vivo; procedure, shortened: as §3
[8] = Cmax in Sprague-Dawley rat at 1000 mg/kg, po administered via gavage after 24 hrs using HPMC formulation by LC-MS/MS analysis; format: ADME, organism-based; parameters: route oral, dose 1000 mg/kg, time 24 hrs; settings: in vivo; procedure, shortened: as §3
[9] = as §4, with “mg/kg/day,” for “mg/kg,”, “as nanosuspension measured for 14 days” for “via gavage after 24 hrs using HPMC formulation by LC-MS/MS analysis”; format: ADME, organism-based; settings: 336 h
[10] = Cmax in Sprague-Dawley rat at 250 mg/kg, po administered via gavage after 24 hrs using HPMC formulation by LC-MS/MS analysis; format: ADME, organism-based; parameters: route oral, time 24 hrs, dose 250 mg/kg; settings: in vivo; procedure, shortened: as §3
[11] = Metabolic stability in human liver microsomes assessed as extraction ratio at 1 uM after 5 to 60 mins in presence of NADPH by LC-MS/MS analysis; format: ADME, Microsome; settings: time 5-60 min, read-out: ERH
Procedure, shortened: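 Human and rat liver microsomes, run in duplicate; stability reported as microsomal extraction ratio.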

[12] = Intrinsic clearance in rat liver microsomes at 1 uM after 5 to 60 mins in presence of NADPH by LC-MS/MS analysis; format: ADME, Microsome; settings: time 5-60 min, read-out: CLH
[13] = Drug level in Sprague-Dawley rat brain cerebellum at 0.03 mg/kg, iv after 30 min by LC-MS/MS analysis; format: ADME, organism-based; settings: read-out: Drug uptake; procedure, shortened: as §1
[14] = Cmax in dog at 0.5 mg/kg, po by LC-MS/MS analysis; format: ADME, organism-based, Canis lupus familiaris; parameters: route oral, dose 0.5 mg/kg; settings: in vivo
[15] = Tmax in dog at 0.5 mg/kg, po by LC-MS/MS analysis; format: ADME, organism-based, Canis lupus familiaris; settings: in vivo
[16] = AUC (0 to 24 hrs) in Sprague-Dawley rat at 500 mg/kg/day, po administered as nanosuspension measured for 14 days measured post last dose by LC-MS/MS analysis; format: ADME, organism-based; parameters: route oral, dose 500 mg/kg/day, time 14 day; settings: in vivo
Procedure, shortened: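 Repeated daily oral dosing of the nanosuspension to rats for 14 days, up to 500 mg/kg/day.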

[17] = Cmax in mouse at 2.5 mg/kg, po by LC-MS/MS analysis; format: ADME, organism-based; parameters: route oral, dose 2.5 mg/kg; settings: in vivo
[18] = AUC (infinity) in Sprague-Dawley rat at 2.5 mg/kg, po by LC-MS/MS analysis; format: ADME, organism-based; parameters: time infinity, route oral, dose 2.5 mg/kg; settings: in vivo
Procedure, shortened: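 Rat PK with IV and PO dosing, n=3. The usual doses were 0.5 mg/kg IV and 2.5 mg/kg PO in 20% HP-β-CD. One compound was instead given at 0.1 mg/kg IV and 0.5 mg/kg PO.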

[19] = Toxicity in Sprague-Dawley rat assessed as change in behavior at 500 mg/kg/day, po administered as nanosuspension measured after 2 days; format: organism-based; settings: in vivo, 48 h, time 2 day
Procedure, shortened: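 Repeated daily oral dosing of a nanosuspension to rats for 14 days, with 500 mg/kg/day as the high dose. Clinical observations were recorded, and animals were moved to individual caging on Day 6.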

[20] = Tmax in mouse at 2.5 mg/kg, po by LC-MS/MS analysis; format: ADME, organism-based; settings: in vivo

Sequence of Cytochrome P450 2C9 (P11712 whole entry, canonical isoform): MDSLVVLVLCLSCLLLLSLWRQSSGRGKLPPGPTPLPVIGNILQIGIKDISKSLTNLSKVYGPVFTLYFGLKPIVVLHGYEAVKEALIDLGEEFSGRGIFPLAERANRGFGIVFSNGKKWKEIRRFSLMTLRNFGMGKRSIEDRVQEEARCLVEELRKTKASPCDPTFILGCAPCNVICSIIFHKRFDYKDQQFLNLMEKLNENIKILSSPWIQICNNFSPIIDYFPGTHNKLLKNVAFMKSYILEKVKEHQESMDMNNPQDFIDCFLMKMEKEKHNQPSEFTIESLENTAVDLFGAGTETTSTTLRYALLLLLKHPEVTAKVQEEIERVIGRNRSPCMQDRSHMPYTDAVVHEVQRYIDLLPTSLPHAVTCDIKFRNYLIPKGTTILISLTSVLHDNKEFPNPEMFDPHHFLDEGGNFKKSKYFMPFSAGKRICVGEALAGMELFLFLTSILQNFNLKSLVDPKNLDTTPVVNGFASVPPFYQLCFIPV

- concentration at 0.5 h [1]: 22.7 ng/mL
- half-life [2]: 54 min
- IC50 (Cytochrome P450 2C9): > 50 µM
- Tmax [3]: 3.3 h
- IC50 (Cytochrome P450 1A2): > 50 µM
- Cmax [4]: 6140 ng/mL
- Ratio [5]: 9
- Drug uptake [6]: Active
- AUC(0-t) [7]: 19700 ng·h/mL
- Cmax [8]: 7010 ng/mL
- Ratio [9]: 31
- Cmax [10]: 5480 ng/mL
- hepatic extraction ratio at 1 µM [11]: < 0.3
- microsomal CLint at 1 µM [12]: 26.3 µL/min/mg
- concentration at 0.5 h [13]: 13.8 ng/mL
- Cmax [14]: 351 ng/mL
- Tmax [15]: 15 min
- AUC at 336 h [16]: 222 µg·h/mL
- Cmax [17]: 413 ng/mL
- AUC(0-inf) [18]: 1830 ng·h/mL
- Tmax [20]: 18 min
SMILES: Cn1c(=O)n(CC(=O)N2CCC2)c2cc(-c3ccc(C(F)(F)F)s3)cnc21
- Activity [19]: Toxic
